This passage reports Ratio results from ChEMBL document CHEMBL1146104, “Synthesis and transdermal penetration-enhancing activity of carbonic and carbamic acid esters--comparison with transkarbam 12” (Bioorg Med Chem Lett, 2006).

Holding throughout (type): ADME, organism-based
Common to all, as to details: pig

The species named for data set [1] is Sus scrofa. Put plainly: Enhancement of theophylline transdermal penetration through porcine ear skin using Franz diffusion cell in water medium relative to control. In a few lines: (§1)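 Theophylline permeation from donor samples with and without enhancer (control lacks enhancer); acceptor-phase theophylline quantified by HPLC. Cumulative amounts (μg/cm2) plotted against time to derive flux (μg/cm2/h). Value is the enhancement ratio: flux with enhancer divided by flux of control. Significance p < 0.05 versus control.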

The species named for data set [2] is Sus scrofa. Put plainly: Enhancement of theophylline transdermal penetration through porcine ear skin using Franz diffusion cell in isopropylmyristate medium relative to control. An outline of the steps:
as §1

The species entered for data set [3] is Sus scrofa. As to the kind of experiment: Enhancement of theophylline transdermal penetration through porcine ear skin using Franz diffusion cell in propylene glycol/water medium relative to control. An outline of the steps:
as §1

For `CCCCCCCCCCCCOC(=O)OCCCCCC(=O)NCCCCCCCCCC`, the Ratio is 1.13 in the data set filed under Sus scrofa [1], 1.48 in the data set filed under Sus scrofa [2] and 2.66 in the data set listed under Sus scrofa [3].

As to `CCCCCCCCCCCCNC(=O)CCC(C)OC(=O)OCCCCCCCCCCCC` (configuration not stated), the Ratio came to 1.7 in the data set listed under Sus scrofa [1], 1.15 in the data set listed under Sus scrofa [2] and 1.11 in the data set filed under Sus scrofa [3].

As to `CCCCCCCCCCCCOC(=O)CCCCCOC(=O)OCCCCCCCCCCCC`, the figures for the Ratio in the data set listed under Sus scrofa [1], in the data set listed under Sus scrofa [2] and in the data set listed under Sus scrofa [3] were 2.49, 1.29 and 1.13, respectively.

For the molecule `CCCCCCCCCCCCOC(=O)CCCCCCOC(=O)OCCCCCC(=O)OCCCCCCCCCCCC`, the Ratio in the data set listed under Sus scrofa [1] is 0.8; in the data set listed under Sus scrofa [2], 1.49; in the data set listed under Sus scrofa [3] it was 1.24.

Take `CCCCCCCCCCCCOC(=O)CCCCCOC(=O)OCCCCCC(=O)OCCCCCCCCCCCC`: the values for the Ratio in the data set listed under Sus scrofa [1], in the data set filed under Sus scrofa [2] and in the data set filed under Sus scrofa [3] were 1.76, 1.39 and 3.7, respectively.

In the case of `CCCCCCCCCCCCNC(=O)CCC(C)OC(=O)OCC` (configuration not stated), the values for the Ratio in the data set filed under Sus scrofa [1], in the data set listed under Sus scrofa [2] and in the data set listed under Sus scrofa [3] were 1.48, 1.77 and 1.45, respectively.

With `CCCCCCCCCCCCOC(=O)CCCCCNC(=O)OCC`, the Ratio worked out at 1.83 in the data set listed under Sus scrofa [1], 1.01 in the data set filed under Sus scrofa [2] and 1.52 in the data set filed under Sus scrofa [3].

`CCCCCCCCCCCCNC(=O)CCCCCOC(=O)OCCCCCC(=O)NCCCCCCCCCCCC`: the values for the Ratio in the data set filed under Sus scrofa [1], in the data set listed under Sus scrofa [2] and in the data set filed under Sus scrofa [3] were 0.91, 1.23 and 3.29, respectively.

Take `CCCCCCCCCCCCOC(=O)CCCCCN.CCCCCCCCCCCCOC(=O)CCCCCNC(=O)O` [TRANSKARBAM 12]: the figures for the Ratio in the data set listed under Sus scrofa [1], in the data set filed under Sus scrofa [2] and in the data set listed under Sus scrofa [3] were 1.9, 6.56 and 22.8, respectively.

Consider `CCCCCCCCCCCCOC(=O)CCCCCCOC(=O)NCCCCCC(=O)OCCCCCCCCCCCC`, for which the Ratio in the data set listed under Sus scrofa [1] was determined as 1.22; in the data set listed under Sus scrofa [2], 1.07; in the data set filed under Sus scrofa [3] it was 1.02.

Consider `CCCCCCCCCCCCOC(=O)CCCCCNC(=O)OCCCCCCCCCCCC`, for which the Ratio in the data set filed under Sus scrofa [1] was found to be 0.77; in the data set filed under Sus scrofa [2], 0.57; in the data set filed under Sus scrofa [3], 0.47.

As for `CCCCCCCCCCCCOC(=O)CCCCCNC(=O)OCCCCCC(=O)OCCCCCCCCCCCC`, the Ratio in the data set filed under Sus scrofa [1] stood at 2.27; in the data set listed under Sus scrofa [2], 1.29; in the data set filed under Sus scrofa [3], 2.63.

Turning to `CCCCCCCCCCCCOC(=O)CCCCCOC(=O)OCC`, the Ratio in the data set listed under Sus scrofa [1] amounted to 2.4; in the data set listed under Sus scrofa [2], 1.07; in the data set listed under Sus scrofa [3], 2.13.

Consider `CCCCCCCCCCNC(=O)CCCCCOC(=O)OCC`, for which the Ratio in the data set listed under Sus scrofa [1] turned out to be 3.37; in the data set filed under Sus scrofa [2], 1.75; in the data set filed under Sus scrofa [3] it was 1.36.
